Data from ChEMBL document CHEMBL5365542, “Difluoromethyl-1,3,4-oxadiazoles Are Selective, Mechanism-Based, and Essentially Irreversible Inhibitors of Histone Deacetylase 6” (J Med Chem, 2023).
Calls of active or inactive are those of the source. The rule behind the calls is not given here.

Tests used:
[1] = test system: T1, Histone deacetylase 6 (Danio rerio), F8W4B7 [H574A]; assay: Irreversible inhibition of Danio rerio HDAC6 H574A mutant catalytic domain 2 assessed as enzyme catalysed ring opening by measuring reduction in 2-(benzylamino)-N'-(2,2,2-trifluoroacetyl)pyrimidine-5-carbohydrazide formation at 100 uM incubated overnight by LC-MS analysis
T1 sequence (whole entry): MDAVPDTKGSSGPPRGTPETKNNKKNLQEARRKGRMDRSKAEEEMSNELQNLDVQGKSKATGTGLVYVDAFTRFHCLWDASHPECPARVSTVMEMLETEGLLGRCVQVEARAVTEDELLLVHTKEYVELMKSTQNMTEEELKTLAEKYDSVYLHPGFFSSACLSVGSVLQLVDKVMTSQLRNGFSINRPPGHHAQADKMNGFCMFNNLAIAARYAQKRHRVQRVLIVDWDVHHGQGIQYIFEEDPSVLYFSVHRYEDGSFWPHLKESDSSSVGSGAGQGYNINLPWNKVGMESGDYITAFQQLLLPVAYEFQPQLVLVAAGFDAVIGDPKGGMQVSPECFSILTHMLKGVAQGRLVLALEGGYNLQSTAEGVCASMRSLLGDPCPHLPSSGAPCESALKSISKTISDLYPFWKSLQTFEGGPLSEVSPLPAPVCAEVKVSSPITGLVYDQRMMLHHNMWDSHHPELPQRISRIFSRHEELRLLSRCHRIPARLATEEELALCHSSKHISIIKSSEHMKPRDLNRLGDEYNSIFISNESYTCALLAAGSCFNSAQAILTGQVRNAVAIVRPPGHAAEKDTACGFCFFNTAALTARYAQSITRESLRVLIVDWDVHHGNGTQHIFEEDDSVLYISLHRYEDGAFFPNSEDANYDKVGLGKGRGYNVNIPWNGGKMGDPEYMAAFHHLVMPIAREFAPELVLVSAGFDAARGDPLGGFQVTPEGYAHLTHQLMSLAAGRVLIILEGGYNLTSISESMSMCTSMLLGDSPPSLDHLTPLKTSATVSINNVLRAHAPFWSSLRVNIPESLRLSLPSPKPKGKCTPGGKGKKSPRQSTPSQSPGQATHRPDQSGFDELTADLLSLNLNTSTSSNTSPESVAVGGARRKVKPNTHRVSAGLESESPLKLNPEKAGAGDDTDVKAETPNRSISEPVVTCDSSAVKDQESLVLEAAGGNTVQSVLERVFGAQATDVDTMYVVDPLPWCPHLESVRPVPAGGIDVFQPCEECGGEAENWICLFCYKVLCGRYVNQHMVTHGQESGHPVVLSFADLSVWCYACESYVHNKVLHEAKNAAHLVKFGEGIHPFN
Procedure, shortened: (§1)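 Zebrafish HDAC6 CD2 mutants were made by site-directed mutagenesis and expressed in BL21(DE3). Enzyme at 50 μM was incubated overnight with 100 μM inhibitor in 50 mM HEPES pH 7.5, 100 mM KCl, 1 mM TCEP, 5% glycerol; an enzyme-free control was included. Protein was methanol-precipitated and filtered, and products were analysed by C18 UPLC-MS with a 2-min gradient.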

[2] = target: Histone deacetylase 2 (Homo sapiens) (UniProt Q92769); assay: (§2) Inhibition of C-terminal 6His-tagged human recombinant HDAC2 (1 to 488 residues) expressed in Sf9 insect cells using Z-Lys(Ac)-AMC as fluorogenic substrate at 10 uM preincubated for 60 mins followed by substrate addition and measured after 90 mins by microplate reader analysis relative to control; conditions: time 150.0 min
Histone deacetylase 2 (Homo sapiens), sequence (Q92769 whole entry, the tested form may be a part): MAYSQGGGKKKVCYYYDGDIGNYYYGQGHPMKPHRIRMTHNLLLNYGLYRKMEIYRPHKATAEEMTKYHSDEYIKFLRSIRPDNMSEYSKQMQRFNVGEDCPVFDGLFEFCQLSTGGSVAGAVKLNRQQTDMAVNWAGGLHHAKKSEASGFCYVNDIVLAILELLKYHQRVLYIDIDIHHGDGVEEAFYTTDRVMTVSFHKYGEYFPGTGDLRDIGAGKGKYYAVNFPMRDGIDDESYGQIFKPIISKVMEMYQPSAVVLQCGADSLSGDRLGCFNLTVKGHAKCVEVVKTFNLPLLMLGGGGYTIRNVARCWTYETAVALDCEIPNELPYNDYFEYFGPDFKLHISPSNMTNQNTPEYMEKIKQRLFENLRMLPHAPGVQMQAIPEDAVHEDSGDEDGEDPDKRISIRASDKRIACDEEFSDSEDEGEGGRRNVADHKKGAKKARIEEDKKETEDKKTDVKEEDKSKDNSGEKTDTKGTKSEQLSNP
Procedure, shortened: (§3)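 Human recombinant enzyme was preincubated with 3-fold inhibitor dilutions for 60 min at 25 °C in Tris-HCl pH 8.0 buffer with BSA. ZMAL (75 μM solution) was then added, and the mix was incubated 90 min at 37 °C (max 1% DMSO). Trypsin was added for 30 min at 37 °C, and fluorescence was read at ex 355/em 460. Tested at least twice in duplicate.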

[3] = test system: T1, Histone deacetylase 6 (Danio rerio), F8W4B7 [H574A]; assay: Irreversible inhibition of Danio rerio HDAC6 H574A mutant catalytic domain 2 assessed as enzyme catalysed ring opening by measuring reduction in 2-(Benzylamino)-N'-(2,2-difluoroacetyl)pyrimidine-5-carbohydrazide formation at 100 uM incubated overnight by LC-MS analysis; procedure, shortened: as §1
[4] = target: Histone deacetylase 1 (Homo sapiens) (UniProt Q13547); assay: as §2, with “6His/FLAG tagged” for “6His-tagged”, “HDAC1” for “HDAC2”, “482” for “488”, “residues) […]” for “residues)”; conditions: time 150.0 min; procedure, shortened: as §3
Histone deacetylase 1 (Homo sapiens), sequence (Q13547 whole entry): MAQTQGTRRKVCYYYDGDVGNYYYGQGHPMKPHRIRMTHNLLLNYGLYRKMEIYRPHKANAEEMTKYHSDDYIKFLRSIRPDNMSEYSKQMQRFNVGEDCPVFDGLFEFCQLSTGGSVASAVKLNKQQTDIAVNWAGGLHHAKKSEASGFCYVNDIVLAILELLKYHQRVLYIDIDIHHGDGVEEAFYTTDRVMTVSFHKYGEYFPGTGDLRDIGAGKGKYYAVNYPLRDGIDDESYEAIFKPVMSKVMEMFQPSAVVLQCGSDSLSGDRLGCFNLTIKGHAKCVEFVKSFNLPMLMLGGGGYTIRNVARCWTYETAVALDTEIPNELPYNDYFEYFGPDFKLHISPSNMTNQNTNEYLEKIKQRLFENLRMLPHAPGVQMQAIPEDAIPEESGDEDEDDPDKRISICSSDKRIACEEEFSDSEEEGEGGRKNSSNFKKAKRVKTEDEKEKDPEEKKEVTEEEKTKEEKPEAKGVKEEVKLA

[5] = target: Histone deacetylase 3/Nuclear receptor corepressor 2 (HDAC3/NCoR2) (Homo sapiens) (UniProt O15379+Q9Y618); assay: as §2, with “His-tagged” for “6His-tagged”, “HDAC3” for “recombinant HDAC2”, “428 residues)/N-terminal GST tagged human NcoR2 (395 to 489” for “488”; conditions: time 150.0 min; procedure, shortened: as §3

| Structure (SMILES) | inhibition [1] | inhibition [2] | inhibition [3] | inhibition [4] | inhibition [5] |
| --- | --- | --- | --- | --- | --- |
| FC(F)c1nnc(-c2cnc(NCc3ccccc3)nc2)o1 | Active | < 15% | Active | < 15% | < 15% |
| FC(F)(F)c1nnc(-c2cnc(NCc3ccccc3)nc2)o1 | Active | < 15% | Active | < 15% | < 15% |
